The record followed here is ChEMBL document CHEMBL1240374, “Selection of mutations to detect multidrug-resistant Mycobacterium tuberculosis strains in Shanghai, China” (2010).

What all share (format): functional
Assay [1] relates to Mycobacterium tuberculosis. Nature of the assay: Antibacterial activity against drug resistant Mycobacterium tuberculosis containing phenotypic rpoB522 mutation assessed as cumulative microbial sensitivity by phenotypic drug susceptibility testing. In a few lines:
(§1)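 Phenotypic DST on clinical M. tuberculosis isolates by the egg-based Löwenstein-Jensen proportion method. Species was confirmed by biochemical tests and PCR. Mutations were found by sequencing. Each mutation is reported as a number and as a percentage of the isolates screened.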

For assay [2], the system named is Mycobacterium tuberculosis. Nature of the assay: Antibacterial activity against drug resistant Mycobacterium tuberculosis containing phenotypic rpoB534 mutation assessed as cumulative microbial sensitivity by phenotypic drug susceptibility testing. In a few lines:
as §1

In assay [3] the test system is Mycobacterium tuberculosis. Nature of the assay: Antibacterial activity against drug resistant Mycobacterium tuberculosis containing phenotypic rpoB529 mutation assessed as cumulative microbial sensitivity by phenotypic drug susceptibility testing. In a few lines:
as §1

Assay [4] relates to Mycobacterium tuberculosis. Put plainly: Antibacterial activity against drug resistant Mycobacterium tuberculosis containing phenotypic rpoB519 mutation assessed as cumulative microbial sensitivity by phenotypic drug susceptibility testing. In a few lines:
as §1

Assay [5] has as its system Mycobacterium tuberculosis. Put plainly: Antibacterial activity against drug resistant Mycobacterium tuberculosis containing phenotypic rpoB533 mutation assessed as cumulative microbial sensitivity by phenotypic drug susceptibility testing. In a few lines: as §1
The test system of assay [6] is Mycobacterium tuberculosis. Nature of the assay: Antibacterial activity against drug resistant Mycobacterium tuberculosis containing phenotypic rpoB516 mutation assessed as cumulative microbial sensitivity by phenotypic drug susceptibility testing. In a few lines: as §1
Assay [7] deals with Mycobacterium tuberculosis. Put plainly: Antibacterial activity against drug resistant Mycobacterium tuberculosis containing phenotypic rpoB526 mutation assessed as cumulative microbial sensitivity by phenotypic drug susceptibility testing. In a few lines: as §1
The subject of assay [8] is Mycobacterium tuberculosis. Nature of the assay: Antibacterial activity against drug resistant Mycobacterium tuberculosis containing phenotypic rpoB511 mutation assessed as cumulative microbial sensitivity by phenotypic drug susceptibility testing. The essentials:
as §1

Assay [9] deals with Mycobacterium tuberculosis. Put plainly: Antibacterial activity against Mycobacterium tuberculosis containing phenotypic embB306 mutation assessed as microbial sensitivity by phenotypic drug susceptibility testing. In a few lines:
as §1

For assay [10], the system named is Mycobacterium tuberculosis. Nature of the assay: Antibacterial activity against drug resistant Mycobacterium tuberculosis containing phenotypic rpoB518 mutation assessed as cumulative microbial sensitivity by phenotypic drug susceptibility testing. The essentials: as §1
In assay [11] the test system is Mycobacterium tuberculosis. Put plainly: Antibacterial activity against drug resistant Mycobacterium tuberculosis containing phenotypic rpoB531 mutation assessed as cumulative microbial sensitivity by phenotypic drug susceptibility testing. The essentials:
as §1

Assay [12] relates to Mycobacterium tuberculosis. Nature of the assay: Antibacterial activity against Mycobacterium tuberculosis containing phenotypic rpoB531,rpoB526,rpo533 mutation assessed as microbial sensitivity by phenotypic drug susceptibility testing. The essentials: as §1
For assay [13], the system named is Mycobacterium tuberculosis. Put plainly: Antibacterial activity against drug resistant Mycobacterium tuberculosis containing phenotypic rpoB515 mutation assessed as cumulative microbial sensitivity by phenotypic drug susceptibility testing. In a few lines: as §1
Assay [14] concerns Mycobacterium tuberculosis. Nature of the assay: Antibacterial activity against drug resistant Mycobacterium tuberculosis containing phenotypic rpoB513 mutation assessed as cumulative microbial sensitivity by phenotypic drug susceptibility testing. The essentials: as §1
In assay [15] the test system is Mycobacterium tuberculosis. Put plainly: Antibacterial activity against drug resistant Mycobacterium tuberculosis containing phenotypic ahpC-9 mutation assessed as cumulative microbial sensitivity by phenotypic drug susceptibility testing. In a few lines:
as §1

Assay [16] concerns Mycobacterium tuberculosis. Nature of the assay: Antibacterial activity against drug resistant Mycobacterium tuberculosis containing phenotypic inhA25 mutation assessed as cumulative microbial sensitivity by phenotypic drug susceptibility testing. The essentials: as §1
In assay [17] the test system is Mycobacterium tuberculosis. Nature of the assay: Antibacterial activity against drug resistant Mycobacterium tuberculosis containing phenotypic inhA-8 mutation assessed as cumulative microbial sensitivity by phenotypic drug susceptibility testing. In a few lines: as §1
Assay [18] has as its system Mycobacterium tuberculosis. Put plainly: Antibacterial activity against drug resistant Mycobacterium tuberculosis containing phenotypic katG299 mutation assessed as cumulative microbial sensitivity by phenotypic drug susceptibility testing. In a few lines: as §1
For assay [19], the system named is Mycobacterium tuberculosis. Put plainly: Antibacterial activity against drug resistant Mycobacterium tuberculosis containing phenotypic ahpC-12 mutation assessed as cumulative microbial sensitivity by phenotypic drug susceptibility testing. The essentials: as §1
For assay [20], the system named is Mycobacterium tuberculosis. Put plainly: Antibacterial activity against drug resistant Mycobacterium tuberculosis containing phenotypic inhA-15 mutation assessed as cumulative microbial sensitivity by phenotypic drug susceptibility testing. In a few lines: as §1
For assay [21], the system named is Mycobacterium tuberculosis. Nature of the assay: Antibacterial activity against drug resistant Mycobacterium tuberculosis containing phenotypic ahpC-6 mutation assessed as cumulative microbial sensitivity by phenotypic drug susceptibility testing. In a few lines: as §1
In assay [22] the test system is Mycobacterium tuberculosis. Put plainly: Antibacterial activity against drug resistant Mycobacterium tuberculosis containing phenotypic ahpC-32 mutation assessed as cumulative microbial sensitivity by phenotypic drug susceptibility testing. The essentials: as §1
The test system of assay [23] is Mycobacterium tuberculosis. Put plainly: Antibacterial activity against Mycobacterium tuberculosis containing phenotypic rpoB513,katG315,inhA-15,ahpC-10,ahpC-6 mutation assessed as microbial sensitivity by phenotypic drug susceptibility testing. The essentials: as §1
The subject of assay [24] is Mycobacterium tuberculosis. Nature of the assay: Antibacterial activity against drug resistant Mycobacterium tuberculosis containing phenotypic katG315 mutation assessed as cumulative microbial sensitivity by phenotypic drug susceptibility testing. The essentials: as §1
Assay [25] has as its system Mycobacterium tuberculosis. Put plainly: Antibacterial activity against drug resistant Mycobacterium tuberculosis containing phenotypic ahpC-10 mutation assessed as cumulative microbial sensitivity by phenotypic drug susceptibility testing. In a few lines:
as §1

The test system of assay [26] is Mycobacterium tuberculosis. Put plainly: Antibacterial activity against drug resistant Mycobacterium tuberculosis containing phenotypic katG322 mutation assessed as cumulative microbial sensitivity by phenotypic drug susceptibility testing. The essentials:
as §1

Assay [27] has as its system Mycobacterium tuberculosis. Put plainly: Antibacterial activity against drug resistant Mycobacterium tuberculosis containing phenotypic ahpC-39 mutation assessed as cumulative microbial sensitivity by phenotypic drug susceptibility testing. The essentials: as §1
Assay [28] deals with Mycobacterium tuberculosis. Nature of the assay: Antibacterial activity against drug resistant Mycobacterium tuberculosis containing phenotypic ahpC-15 mutation assessed as cumulative microbial sensitivity by phenotypic drug susceptibility testing. In a few lines: as §1
The test system of assay [29] is Mycobacterium tuberculosis. Nature of the assay: Antibacterial activity against drug resistant Mycobacterium tuberculosis containing phenotypic katG295 mutation assessed as cumulative microbial sensitivity by phenotypic drug susceptibility testing. In a few lines:
as §1

Regarding `CO[C@H]1/C=C/O[C@@]2(C)Oc3c(C)c(O)c4c(O)c(c(/C=N/N5CCN(C)CC5)c(O)c4c3C2=O)NC(=O)/C(C)=C\C=C\[C@H](C)[C@H](O)[C@@H](C)[C@@H](O)[C@@H](C)[C@H](OC(C)=O)[C@@H]1C` [RIFAMPIN], the Activity amounted to 95.9% in [1]; 95.9% in [2]; 95.9% in assay [3]; 96.3% in assay [4]; 90.9% in assay [5]; 87.2% in assay [6]. In addition, the Activity in [7] is 79.8%; in assay [8], 94.2%; in assay [9] it was 93.8%; in [10], 95.9%; in assay [11], 61.2%; in [12], 93.8%. Besides, the Activity was determined as 95.9% in assay [13] and 93.8% in assay [14].

For the compound `NNC(=O)c1ccncc1` [ISONIAZID], the Activity was determined as 87.6% in assay [15]; 87.6% in assay [16]; 86.4% in assay [17]; 88.8% in assay [18]; 85.5% in assay [19]; 78.5% in assay [20]. In addition, the Activity in assay [21] is reported as 83.1%; in [22], 88%; in [23], 85.5%; in [9], 89.3%; in assay [24], 72.7%; in assay [25] it was 80.6%. Also, the Activity in [26] worked out at 89.3%; in assay [27] it was 86.4%; in assay [28] it was 88.4%; in assay [29], 88.8%.
